ChEMBL document CHEMBL4689842, “EUbOPEN Chemogenomics Library wave 1” (2021)
Values joined by “and” are separate entries in the source; they are usually repeats but may differ in a detail not shown here. Identical values can stand only once.

Tested on: HEK-293T
Experiment: Multiplex assay against HEK293T;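 as to Population Tubulin-Different-Phenotype (%): share of the cells with healthy nuclei that show this phenotype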
Format: toxicity, cell-based
Conditions: human
In short: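 Imaging took place on a CQ1 microscope at 37°C and 5% CO2 once compound had been added to live cells stained at seeding with Hoechst33342, BioTracker Green Microtubule Cytoskeleton Dye, MitoTracker Red and Annexin V Alexa Fluor 680. CellPathfinder machine-learning gating classed cells as Hoechst high-intensity objects or normal cells, classed normal cells as having healthy, pyknosed or fragmented nuclei, and classed pyknosed cells as mitotic or apoptotic. Tubulin, mitochondrial-mass and membrane-permeability phenotypes are per cents of the healthy-nucleus cells.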

[1] = 12 h, 1 µM, compound concentration 1 uM, replicate 1
[2] = 12 h, 1 µM, compound concentration 1 uM, replicate 2
[3] = 12 h, 10 µM, compound concentration 10 uM, replicate 1
[4] = 12 h, 10 µM, compound concentration 10 uM, replicate 2
[5] = 24 h, 1 µM, compound concentration 1 uM, replicate 1
[6] = 24 h, 1 µM, compound concentration 1 uM, replicate 2
[7] = 24 h, 10 µM, compound concentration 10 uM, replicate 1
[8] = 24 h, 10 µM, compound concentration 10 uM, replicate 2
[9] = 48 h, 1 µM, compound concentration 1 uM, replicate 1
[10] = 48 h, 1 µM, compound concentration 1 uM, replicate 2
[11] = 48 h, 10 µM, compound concentration 10 uM, replicate 1
[12] = 48 h, 10 µM, compound concentration 10 uM, replicate 2

O=C(NCCCC1CCCCC1)c1ccc(CNC(=O)c2cnn(-c3ccccc3)c2C(F)(F)F)cc1 [SR-321]
Population Apoptotic (%) [1]: 40% and 29% and 42% | Population Fragmented Nuclei (%) [1]: 15% [middle of 4 runs] | Population Healthy Nuclei (%) [1]: 31% and 37% and 67% | Population Hoechst High Intensity Objects (%) [1]: 14% [middle of 4 runs] | Population Membrane Permeable-Phenotype (%) [1]: 2% and 0% and 3% | Population Mitotic Cells (%) [1]: 59% and 70% and 57% | Population Normal (%) [1]: 85% and 83% and 90% and 88% | Total Cell Count [1]: 312 [middle of 4 runs] | Population Apoptotic (%) [2]: 10% [middle of 4 runs] | Population Fragmented Nuclei (%) [2]: 6% [middle of 4 runs] | Population Healthy Nuclei (%) [2]: 42% [middle of 4 runs] | Population Hoechst High Intensity Objects (%) [2]: 3% and 2% and 5% | Population Membrane Permeable-Phenotype (%) [2]: 10% and 8% and 1% | Population Mitochondria Different-Phenotype (%) [2]: 10% and 19% and 7% | Population Mitotic Cells (%) [2]: 85% and 90% and 89% and 92% | Population Normal (%) [2]: 96% and 97% and 94% | Population Apoptotic (%) [3]: 50% [middle of 4 runs] | Population Fragmented Nuclei (%) [3]: 16% [middle of 4 runs] | Population Hoechst High Intensity Objects (%) [3]: 17% [middle of 4 runs] | Population Membrane Permeable-Phenotype (%) [3]: 6% and 2% and 4% | Population Mitotic Cells (%) [3]: 60% [middle of 4 runs] | Population Normal (%) [3]: 86% and 81% and 82% and 89% | Total Cell Count [3]: 302 [middle of 4 runs] | Population Healthy Nuclei (%) [4]: 38% [middle of 4 runs] | Population Hoechst High Intensity Objects (%) [4]: 4% and 2% and 3% | Population Membrane Permeable-Phenotype (%) [4]: 5% and 3% and 0% | Population Mitotic Cells (%) [4]: 86% [middle of 4 runs] | Population Normal (%) [4]: 95% and 97% and 96% | Population Tubulin-Different-Phenotype (%) [4]: 32% [middle of 4 runs] | Population Fragmented Nuclei (%) [5]: 13% [middle of 4 runs] | Population Healthy Nuclei (%) [5]: 42% and 36% and 81% | Population Hoechst High Intensity Objects (%) [5]: 15% [middle of 4 runs] | Population Membrane Permeable-Phenotype (%) [5]: 2% [middle of 4 runs] | Population Mitotic Cells (%) [5]: 59% and 54% and 58% and 86% | Population Normal (%) [5]: 87% and 83% and 84% and 93% | Total Cell Count [5]: 361 [middle of 4 runs] | Population Healthy Nuclei (%) [6]: 65% [middle of 4 runs] | Population Hoechst High Intensity Objects (%) [6]: 2% and 3% | Population Membrane Permeable-Phenotype (%) [6]: 11% [middle of 4 runs] | Population Mitotic Cells (%) [6]: 82% and 89% and 94% | Population Normal (%) [6]: 97% and 96% | Population Tubulin-Different-Phenotype (%) [6]: 20% [middle of 4 runs] | Population Apoptotic (%) [7]: 57% [middle of 4 runs] | Population Fragmented Nuclei (%) [7]: 16% and 19% and 18% | Population Membrane Permeable-Phenotype (%) [7]: 0% and 4% and 6% | Population Mitotic Cells (%) [7]: 53% [middle of 4 runs] | Population Normal (%) [7]: 81% and 80% and 85% and 93% | Population Tubulin-Different-Phenotype (%) [7]: 59% and 53% and 26% | Population Healthy Nuclei (%) [8]: 55% [middle of 4 runs] | Population Hoechst High Intensity Objects (%) [8]: 3% and 4% | Population Mitotic Cells (%) [8]: 73% and 81% and 95% | Population Normal (%) [8]: 96% and 95% | Population Tubulin-Different-Phenotype (%) [8]: 44% [middle of 4 runs] | Population Apoptotic (%) [9]: 41% and 50% and 34% | Population Fragmented Nuclei (%) [9]: 14% and 21% and 17% | Population Healthy Nuclei (%) [9]: 34% and 40% | Population Hoechst High Intensity Objects (%) [9]: 14% and 20% | Population Membrane Permeable-Phenotype (%) [9]: 4% and 2% | Population Mitochondria Different-Phenotype (%) [9]: 31% and 29% | Population Mitotic Cells (%) [9]: 58% and 49% and 65% | Population Normal (%) [9]: 85% and 79% | Population Pyknosed Nuclei (%) [9]: 50% and 38% and 42% | Population Tubulin-Different-Phenotype (%) [9]: 27% and 29% | Total Cell Count [9]: 401 and 332 and 411 | Population Apoptotic (%) [10]: 9% and 8% and 13% | Population Fragmented Nuclei (%) [10]: 6% and 5% | Population Healthy Nuclei (%) [10]: 79% and 76% and 82% | Population Hoechst High Intensity Objects (%) [10]: 3% and 5% | Population Membrane Permeable-Phenotype (%) [10]: 8% and 6% | Population Mitochondria Different-Phenotype (%) [10]: 3% and 7% and 6% | Population Mitotic Cells (%) [10]: 90% and 91% and 86% | Population Normal (%) [10]: 96% and 94% | Population Pyknosed Nuclei (%) [10]: 13% and 17% and 11% | Population Tubulin-Different-Phenotype (%) [10]: 18% and 22% and 15% | Total Cell Count [10]: 377 and 459 and 394 | Population Apoptotic (%) [11]: 48% and 63% and 54% | Population Fragmented Nuclei (%) [11]: 23% and 25% | Population Healthy Nuclei (%) [11]: 28% and 27% and 18% | Population Hoechst High Intensity Objects (%) [11]: 19% and 20% and 16% | Population Membrane Permeable-Phenotype (%) [11]: 0% and 1% | Population Mitochondria Different-Phenotype (%) [11]: 73% and 83% | Population Mitotic Cells (%) [11]: 51% and 36% and 45% | Population Normal (%) [11]: 80% and 79% and 83% | Population Pyknosed Nuclei (%) [11]: 47% and 48% and 56% | Population Tubulin-Different-Phenotype (%) [11]: 32% and 59% | Total Cell Count [11]: 274 and 281 and 324 | Population Apoptotic (%) [12]: 30% and 26% and 20% | Population Fragmented Nuclei (%) [12]: 6% and 5% and 8% | Population Healthy Nuclei (%) [12]: 78% and 75% and 74% | Population Hoechst High Intensity Objects (%) [12]: 3% and 2% | Population Membrane Permeable-Phenotype (%) [12]: 5% and 2% | Population Mitochondria Different-Phenotype (%) [12]: 27% and 41% and 31% | Population Mitotic Cells (%) [12]: 69% and 73% and 79% | Population Normal (%) [12]: 96% and 97% | Population Pyknosed Nuclei (%) [12]: 15% and 19% and 17% | Population Tubulin-Different-Phenotype (%) [12]: 50% and 52% and 49% | Total Cell Count [12]: 396 and 327 and 349
